# hERG rescue = hERG (human) protection from proarrhythmic block | activation (rescue from dofetilide block), less the hit threshold, % at 10 µM | AID 1511 | CHO-hERG, FluxOR thallium flux, dofetilide IC70 present | Q12809 | 0.51% of 310,000 active;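 active = activation above the mean of controls blocked by dofetilide plus 5 SD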;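 note: thallium influx through hERG after potassium depolarization seen as dye fluorescence rise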
# KCNK9 block = inhibitors of human KCNK9 two-pore domain potassium channel | Q9NPC2 | HEK293 KCNK9, FluxOR thallium flux fluorescence; stronger effect = lower value | B-score at 10 µM | 1.2% of 310,000 active | AID 488922;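 active = ratio B-score over 3 SD below the library mean, with starting fluorescence within 5 SD of its mean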;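 note: negative B-score means less thallium flux so channel inhibition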
# Target sequence (Q9NPC2 whole entry, looked up, the tested form may be a part): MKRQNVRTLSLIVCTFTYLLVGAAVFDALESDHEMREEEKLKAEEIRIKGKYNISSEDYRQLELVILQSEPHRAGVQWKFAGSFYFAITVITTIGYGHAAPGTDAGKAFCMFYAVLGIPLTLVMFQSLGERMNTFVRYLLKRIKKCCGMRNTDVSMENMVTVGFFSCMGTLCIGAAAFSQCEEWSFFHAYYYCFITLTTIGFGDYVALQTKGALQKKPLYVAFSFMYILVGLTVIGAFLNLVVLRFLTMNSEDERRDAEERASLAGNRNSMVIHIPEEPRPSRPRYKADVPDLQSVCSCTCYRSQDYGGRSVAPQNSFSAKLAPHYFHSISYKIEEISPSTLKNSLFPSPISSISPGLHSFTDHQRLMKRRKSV
# Kir21 block = Kir2.1 (mouse) channel inhibition; P35561; B-score at 10 µM; HEK293-Kir2.1, FluxOR thallium flux fluorescence; stronger effect = lower value; 0.85% of 310,000 active;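 active = fluorescence ratio B-score at or below minus 3 SD of library scores, with starting-brightness B-score within 2 SD, cut at about -4.2 in these data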;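 note: channel flux triggered by added potassium and thallium sulfate stimulus; B-score of peak minus minimum fluorescence over baseline after thallium stimulus; more negative B-score means stronger Kir2.1 block with less thallium influx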
# KCNQ1 pot = potentiators or activators of human KCNQ1 potassium channel | CHO-K1 KCNQ1, thallium flux FluxOR fluorescence; stronger effect = higher value | B-score at 10 µM | 0.35% of 310,000 active;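 active = fluorescence ratio B-score, a plate-corrected score, at least three library SD, with initial intensity B-score within 5 SD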
#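 System: Stable KCNQ1 CHO-K1 line | Incubation: 90 min dye loading and 20 min compound exposure, both at room temperature | Measure: Ratio B score | Medium: Assay buffer for compound exposure, DMSO matched across wells | Compound dosing: Single-concentration screen | Probe or stimulus: K+/Tl+ depolarizing stimulus | Measured by: Kinetic FluxOR fluorescence, 10 s baseline plus 110 s post-stimulus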
# KCNK3 block = human KCNK3 channel inhibition, primary screen. AID 602410. CHO-KCNK3 thallium flux, FluxOR fluorescence; stronger effect = lower value. 0.84% of 340,000 active. B-score at 10 µM. O14649;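 active = B-score under library mean minus 4 SD, starting fluorescence ratio at most library mean plus 5 SD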;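 note: more negative B-score means stronger inhibition of thallium flux through KCNK3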
# KCNQ1 inh = inhibitors of human KCNQ1 potassium channel; P51787; CHO-K1 KCNQ1, FluxOR thallium flux fluorescence; stronger effect = higher value; B-score at 10 µM; 1.3% of 310,000 active;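 active = compounds whose thallium flux B-score, printed positive for inhibition, exceeds three library SD while starting fluorescence stays within three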;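 note: channel opened by potassium depolarization with thallium stimulus after 20 min compound exposure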
# The depositor's hits bear a star; i = inactive; . = no result given. Shown are actives, neighbours in structure and some others; about 3.8% of the full set was active somewhere.
SMILES,hERG rescue,KCNK9 block,Kir21 block,KCNQ1 pot,KCNK3 block,KCNQ1 inh
CC(C)c1ccc(N(CC(=O)NC2CCCC2)C(=O)CCC(=O)Nc2ccccn2)cc1,-3.9,i,1.24,i,i,i
CCc1c(C)c(C#N)c2[nH]c3ccccc3n2c1=S,-20.6,i,-0.45,i,i,i
CCc1ccc(-c2cc(C)no2)cc1S(=O)(=O)NCCc1ccc(OC)c(OC)c1,-13.7,i,-4.44*,i,i,i
Cc1cccc(-n2cc(-c3ccccc3)c3c(=O)[nH]cnc32)c1,-14.0,-7.16*,-0.66,i,i,i
CSc1nnc(C)c(/C=C/Nc2ccc(F)cc2)n1,-3.1,i,-0.07,i,i,i
COC(=O)c1c(-c2ccccc2)noc1C,5.8*,i,1.32,i,i,i
C=CCc1cc(Cl)ccc1OCCN(C)C,-10.9,i,-0.08,i,i,i
Cc1cc2nc(-c3ccc(SCc4ccc(C(=O)O)cc4)nc3)[nH]c2cc1C,-8.9,i,-1.48,i,i,i
CCCCCNCC(=O)Nc1cccc(C(=O)Nc2cccc(C(F)(F)F)c2)c1,-27.9,i,0.01,i,i,6*
Cc1cc(C(=O)N2CCC(Cc3ccccc3)CC2)no1,-4.6,i,-0.02,i,i,i
Cc1csc(NC(=O)c2ccc(OCC3CCCO3)cc2)n1 (stereo not given),-12.8,i,0.97,i,i,i
O=C(O)Cc1ccc(NC(=O)Cc2ccc3ccccc3c2)cc1,-7.3,i,-2.01,i,i,i
Cc1cc(C)nc(SCc2nnc(SCC(=O)Nc3nc(-c4ccccc4)cs3)n2-c2ccccc2)n1,6.5*,i,0.06,i,i,i
COc1ccc2sc(-c3ccc(N(C)C)cc3)c(C#Cc3cncn3C)c2c1,.,.,.,.,i,.
C[C@H](N)c1nnc(SCc2c(Cl)cccc2Cl)o1,-19.0,i,0.35,i,i,i
COc1ccc(Nc2nc(-c3cc4cccc(OC)c4oc3=O)cs2)cc1,-6.0,i,0.05,i,i,i
NC(=O)c1ccccc1NC(=O)C(c1ccccc1)c1ccccc1,-5.2,i,-0.04,i,i,i
Cc1ccccc1CSCC(=O)Nc1ccccc1Br,-4.5,i,0.31,i,i,i
Cc1nc(C2CCC3C4CCC5=CC(=O)CC[C@]5(C)C4CC[C@]23C)cs1 (stereo not given in full),-14.3,i,-1.1,i,.,7*
CC(C)(C)c1ccccc1OCCOCCN1CCCCCC1,-17.9,i,0.27,i,i,i
CCC(=O)N(Cc1c(C)nn(-c2ccccc2)c1Cl)c1ccc(Cl)cc1,-12.7,i,-6.53,i,i,6*
CCN(CC)CCN1C(=O)C(=O)/C(=C(/O)c2ccc(S(=O)(=O)N3CCOCC3)cc2)C1c1ccc(C)cc1 (stereo not given),-7.2,i,-0.09,i,i,i
CC(=O)Nc1ccc(OCC(O)Cn2nc(C)nc2C)cc1 (stereo not given),5.5*,i,-0.26,i,i,i
O=C(Nc1ccc(N2CCCC2)c(S(=O)(=O)Nc2cccc(C(F)(F)F)c2)c1)c1cccs1,-7.8,-6.98*,-0.26,i,i,i
Cc1oc(/N=C/c2ccc(F)cc2)c(C#N)c1C,7.7*,i,0.57,i,i,i
SMILES,hERG rescue,KCNK9 block,Kir21 block,KCNQ1 pot,KCNK3 block,KCNQ1 inh
Cc1ccc(SCC(=O)OCC(=O)NC(C)c2ccc(F)cc2)cc1 (stereo not given),.,.,.,.,i,.
CCOC(=O)c1ccc2c(c1)n(CC)c(/C=C/N(C)c1ccccc1)[n+]2CC,-28.7,i,0.62,i,i,8*
CCOc1cc2c(cc1/C=C/c1noc(C)c1[N+](=O)[O-])OC(C)C2 (stereo not given),-9.2,i,-5.11,i,i,7*
Cc1cc2nc3ccc(=[N+](C)C)cc-3sc2cc1N,-12.1,i,2.24,i,i,6*
COc1ccc(C2NC(c3ccc(OC)c(OC)c3OC)C(C)C(=O)C2C)c(OC)c1OC (stereo not given),-1.5,i,-0.03,10*,i,i
CCN(C(=O)COC(=O)c1cc(-c2cccc3ccccc23)nc2ccccc12)C1CCS(=O)(=O)C1 (stereo not given),-7.4,-7.13*,-0.15,i,i,i
CC(C)CNC(=O)c1cnn2c(C(F)(F)F)cc(C(F)(F)F)nc12,-8.3,i,-0.22,i,i,i
COc1ccc(CNC2CC(C)N(C)CC2C)cc1OC (stereo not given),-2.4,i,-0.99,i,i,i
CC1(C)CC(c2nc(-c3ccc(Cl)cc3)cs2)CCS1 (stereo not given),-10.2,i,0.15,i,i,9*
O=C(O)C1(Nc2ccc(Br)cc2)CCCC1,.,.,.,.,i,.
O=C(CSc1nc2[nH]ncc2c(=O)n1-c1ccccc1)NCCc1ccccc1,-14.0,i,1.16,i,i,i
Oc1c(C(Nc2cccc(C(F)(F)F)c2)c2ccncc2)ccc2cccnc12 (stereo not given),-3.6,i,-1.3,i,i,13*
CCC(=O)N(CC)C1=C(O)c2ccccc2C(=O)C1=O,-8.1,i,-4.56*,i,i,i
CCOC(=O)C(Oc1ccc2c(-c3ccccc3)cc(=O)oc2c1C)c1ccccc1 (stereo not given),-14.1,i,-0.38,i,i,i
CCOCCn1c(=O)c2c(nc3n2CCCN3CCc2ccccc2)n(C)c1=O,-8.8,i,0.85,i,i,i
Cc1cccc(-c2nnc(-c3ccc4ccccc4c3)o2)c1,.,.,.,.,-9.2*,.
CCOC(=O)Cn1c(=N)n(CCOc2cccc(C)c2)c2ccccc21,.,.,.,.,i,.
COC(=O)c1cc(NC(=O)CN(C)C2CCS(=O)(=O)C2)cc(C(=O)OC)c1 (stereo not given),.,.,.,.,i,.
Cc1ccc(C(=O)NNC(=S)Nc2cccc(Cl)c2Cl)cc1[N+](=O)[O-],-10.2,i,-1.7,i,i,9*
CCOC(=O)Cn1c(=N)n(CCOc2ccc(Br)cc2)c2ccccc21,-22.1,i,-6.39*,i,i,i
O=Cc1ccc(OCc2cn(CC(=O)c3ccc(O)cc3)nn2)cc1,.,.,.,.,i,.
N#CCCN(C(=O)COC(=O)CNS(=O)(=O)c1ccc2ccccc2c1)c1ccccc1,.,.,.,.,i,.
Cc1ccc(S(=O)(=O)NCC(=O)NCC2COc3ccccc3O2)cc1C (stereo not given),.,.,.,.,i,.
CCOCCCNCC(O)c1ccccc1 (stereo not given),-4.7,i,-0.79,i,i,i
CCOC(=O)CSc1nc2c(sc(=S)n2-c2ccc(CC)cc2)c(=O)[nH]1,-13.8,i,0.67,i,i,6*

# Compound activity as filed in PubChem.
